# Laboratory results as given in ChEMBL document CHEMBL1125769 (J Med Chem, 1991).
# Numbered stars: 1 amine (or outer) side, 2 acyl side, 3 side chain; on linkers, the order of the positions; unused ones are H or OH. Square brackets hold non-standard residues; d marks the D form. Peptide text beside a SMILES is read from it. X2 = O=C([C@H]1C[S+]([O-])CN1[*:1])[*:2]; Thz(5,5-Me2) = CC1(C)SCN[C@@H]1C(=O)O; Pen = CC(C)(S)[C@H](N)C(=O)O; NMeA = CN[C@@H](C)C(=O)O; Ac5c = NC1(C(=O)O)CCCC1; Aib = CC(C)(N)C(=O)O; Sar = CNCC(=O)O
# Legend:
# Angiotensin II receptor = target: T1, Angiotensin II receptor (Rattus norvegicus, UniProt P29089+P25095+P35351); test: In vitro antagonist activity (ANG II like) expressed as percent activity relative to ANG II in rabbit aorta strip assay.; type: functional, tissue-based
# T1 sequence (P29089 whole entry): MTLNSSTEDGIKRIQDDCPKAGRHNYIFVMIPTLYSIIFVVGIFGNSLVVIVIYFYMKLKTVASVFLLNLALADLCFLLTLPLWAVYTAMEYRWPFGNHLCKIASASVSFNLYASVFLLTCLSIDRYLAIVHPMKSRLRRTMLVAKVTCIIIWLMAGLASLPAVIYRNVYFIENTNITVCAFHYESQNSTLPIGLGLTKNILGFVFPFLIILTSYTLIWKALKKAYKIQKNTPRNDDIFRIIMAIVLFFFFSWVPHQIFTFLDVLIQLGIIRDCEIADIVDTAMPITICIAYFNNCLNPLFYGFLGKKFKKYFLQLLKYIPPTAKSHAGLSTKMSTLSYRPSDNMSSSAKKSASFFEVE
# T1 sequence (P25095 whole entry): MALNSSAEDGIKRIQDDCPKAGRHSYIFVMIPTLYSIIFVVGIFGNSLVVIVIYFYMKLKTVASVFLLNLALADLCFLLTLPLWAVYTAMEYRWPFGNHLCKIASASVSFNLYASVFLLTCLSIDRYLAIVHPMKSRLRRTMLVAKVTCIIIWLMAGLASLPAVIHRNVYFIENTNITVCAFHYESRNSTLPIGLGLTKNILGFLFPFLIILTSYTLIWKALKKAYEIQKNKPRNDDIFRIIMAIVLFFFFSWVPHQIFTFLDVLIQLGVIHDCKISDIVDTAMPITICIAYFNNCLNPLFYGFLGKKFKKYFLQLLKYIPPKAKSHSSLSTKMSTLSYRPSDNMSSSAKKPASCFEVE
# T1 sequence (P35351 whole entry): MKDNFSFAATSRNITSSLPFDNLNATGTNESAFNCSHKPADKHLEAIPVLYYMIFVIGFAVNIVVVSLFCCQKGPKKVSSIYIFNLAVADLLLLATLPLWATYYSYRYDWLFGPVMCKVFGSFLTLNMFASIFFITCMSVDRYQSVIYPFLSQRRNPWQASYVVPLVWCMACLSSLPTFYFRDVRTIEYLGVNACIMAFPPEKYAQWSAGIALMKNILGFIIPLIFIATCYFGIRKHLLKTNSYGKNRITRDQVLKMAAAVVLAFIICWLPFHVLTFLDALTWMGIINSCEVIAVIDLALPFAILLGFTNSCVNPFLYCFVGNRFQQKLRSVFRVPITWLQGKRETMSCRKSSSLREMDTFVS
# [1] = target: T2, Angiotensin II receptor (Rattus norvegicus) (UniProt P29089+P25095+P35351); test: In vivo antagonist activity (ANG II like) expressed by blood pressure increase (mHg) produced by […] iv injection of compound in rats; type: functional, organism-based
# Summary of the method: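 Rat blood pressure assay after Regoli et al.; residual ANG II-like activity read as mmHg rise in blood pressure following a one microgram intravenous bolus of compound; n = 5.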
# [2] = target: T2, Angiotensin II receptor (Rattus norvegicus); test: In vitro agonist activity relative to angiotensin II measured in rabbit aorta strip assay.; type: functional, tissue-based
SMILES,pA2 (Angiotensin II receptor),ID50 (ng min-1 rat-1) [1],Activity [2] [%]
CC[C@H](C)[C@H](NC(=O)[C@H]1N(C(=O)[C@H](Cc2c[nH]cn2)NC(=O)[C@@H](NC(=O)[C@H](Cc2ccc(O)cc2)NC(=O)[C@@H](NC(=O)[C@H](CCCN=C(N)N)NC(=O)CNC)C(C)C)[C@@H](C)CC)CSC1(C)C)C(=O)O,7.5,–,–
CC[C@H](C)[C@H](NC(=O)[C@@H]1CCCN1C(=O)[C@H](Cc1c[nH]cn1)NC(=O)[C@](C)(Cc1ccc(O)cc1)NC(=O)[C@H](Cc1ccc(O)cc1)NC(=O)[C@@H](NC(=O)[C@H](CCCN=C(N)N)NC(=O)CNC)C(C)C)C(=O)O,8.25,100,0
CC[C@H](C)[C@H](NC(=O)C(C)(C)NC(=O)[C@H](Cc1c[nH]cn1)NC(=O)[C@@H](NC(=O)[C@H](Cc1ccc(O)cc1)NC(=O)[C@@H](NC(=O)[C@H](CCCN=C(N)N)NC(=O)CNC)C(C)C)[C@@H](C)CC)C(=O)O (H-[Sar]RVYIH[Aib]I-OH),8,60,0
CC[C@H](C)[C@H](NC(=O)[C@@H]1CCCN1C(=O)[C@H](Cc1c[nH]cn1)NC(=O)[C@H]1N(C(=O)[C@H](Cc2ccc(O)cc2)NC(=O)[C@@H](NC(=O)[C@H](CCCN=C(N)N)NC(=O)CNC)C(C)C)CSC1(C)C)C(=O)O,9,–,–
CNCC(=O)N[C@@H](CCCN=C(N)N)C(=O)N[C@H](C(=O)N[C@@H](Cc1ccc(O)cc1)C(=O)NC1(C(=O)N[C@@H](Cc2c[nH]cn2)C(=O)N2CCC[C@H]2C(=O)N[C@@H](Cc2ccccc2)C(=O)O)CCCC1)C(C)C (H-[Sar]RVY[Ac5c]HPF-OH),–,–,70
CNCC(=O)N[C@@H](CCCN=C(N)N)C(=O)N[C@H](C(=O)N[C@@H](Cc1ccc(O)cc1)C(=O)N1CSC(C)(C)[C@H]1C(=O)N[C@@H](Cc1c[nH]cn1)C(=O)N1CCC[C@H]1C(=O)N[C@H](Cc1ccccc1)C(=O)O)C(C)C,7.5,–,–
CC[C@H](C)[C@H](NC(=O)[C@@H]1N(C(=O)[C@H](Cc2c[nH]cn2)NC(=O)[C@@H](NC(=O)[C@H](Cc2ccc(O)cc2)NC(=O)[C@@H](NC(=O)[C@H](CCCN=C(N)N)NC(=O)CNC)C(C)C)[C@@H](C)CC)CSC1(C)C)C(=O)O,–,250,4
CNCC(=O)N[C@@H](CCCN=C(N)N)C(=O)N[C@H](C(=O)N[C@@H](Cc1ccc(O)cc1)C(=O)N1CSC(C)(C)[C@@H]1C(=O)N[C@@H](Cc1c[nH]cn1)C(=O)N1CCC[C@H]1C(=O)N[C@H](Cc1ccccc1)C(=O)O)C(C)C,–,1000,0
CC[C@H](C)[C@H](NC(=O)[C@H](Cc1ccc(O)cc1)NC(=O)[C@@H](NC(=O)[C@H](CCCN=C(N)N)NC(=O)CNC)C(C)C)C(=O)N[C@@H](Cc1c[nH]cn1)C(=O)N1CCC[C@H]1C(=O)N[C@H](Cc1ccccc1)C(=O)O,9,12.5,0
CC[C@@H](C)[C@@H](NC(=O)[C@H](Cc1ccc(O)cc1)NC(=O)[C@@H](NC(=O)[C@H](CCCN=C(N)N)NC(=O)CNC)C(C)C)C(=O)N[C@@H](Cc1c[nH]cn1)C(=O)N1CCC[C@H]1C(=O)NC(C)(C)C(=O)O,–,–,0
CC[C@H](C)[C@H](NC(=O)[C@H](Cc1ccc(O)cc1)NC(=O)[C@@H](NC(=O)[C@H](CCCN=C(N)N)NC(=O)CNC)C(C)C)C(=O)N[C@@H](Cc1c[nH]cn1)C(=O)N1CCC[C@H]1C(=O)NC(C)(C)C(=O)O,8.7,–,–
CC[C@H](C)[C@H](NC(=O)[C@H]1C[S+]([O-])CN1C(=O)[C@H](Cc1c[nH]cn1)NC(=O)[C@@H](NC(=O)[C@H](Cc1ccc(O)cc1)NC(=O)[C@@H](NC(=O)[C@H](CCCN=C(N)N)NC(=O)CNC)C(C)C)[C@@H](C)CC)C(=O)O (stereo not given in full) (H-[Sar]RVYIH[X2]I-OH),6.7,–,–
CC[C@H](C)[C@H](NC(=O)[C@@H]1CCCN1C(=O)[C@H](Cc1c[nH]cn1)NC(=O)[C@H](C)NC(=O)[C@H](Cc1ccc(O)cc1)NC(=O)[C@@H](NC(=O)[C@H](CCCN=C(N)N)NC(=O)CNC)C(C)C)C(=O)O (H-[Sar]RVYAHPI-OH),7.5,50,0
CC[C@H](C)[C@H](NC(=O)[C@@H]1CSCN1C(=O)[C@H](Cc1c[nH]cn1)NC(=O)[C@@H](NC(=O)[C@H](Cc1ccc(O)cc1)NC(=O)[C@@H](NC(=O)[C@H](CCCN=C(N)N)NC(=O)CNC)C(C)C)[C@@H](C)CC)C(=O)O,9.7,–,–
CC[C@H](C)[C@H](NC(=O)[C@H]1CSCN1C(=O)[C@H](Cc1c[nH]cn1)NC(=O)[C@@H](NC(=O)[C@H](Cc1ccc(O)cc1)NC(=O)[C@@H](NC(=O)[C@H](CCCN=C(N)N)NC(=O)CNC)C(C)C)[C@@H](C)CC)C(=O)O,–,–,0
CC[C@H](C)[C@H](NC(=O)[C@H](Cc1ccc(O)cc1)NC(=O)[C@H](C)N(C)C(=O)[C@H](CCCN=C(N)N)NC(=O)CNC)C(=O)N[C@@H](Cc1c[nH]cn1)C(=O)N1CCC[C@H]1C(=O)N[C@@H](Cc1ccccc1)C(=O)O,–,–,120
"CNCC(=O)N[C@@H](CCCN=C(N)N)C(=O)N(C)[C@@H](C)C(=O)N[C@@H](Cc1ccc(O)cc1)C(=O)N1CSC(C)(C)[C@H]1C(=O)N[C@@H](Cc1c[nH]cn1)C(=O)N1CCC[C@H]1C(=O)NC(C)(C)C(=O)O (H-[Sar]R[NMeA]Y[Thz(5,5-Me2)]HP[Aib]-OH)",< 6,–,–
CC[C@H](C)[C@H](NC(=O)[C@@H]1CCCN1C(=O)[C@H](Cc1c[nH]cn1)NC(=O)[C@@H](NC(=O)[C@H](Cc1ccc(O)cc1)NC(=O)[C@@H](NC(=O)[C@H](CCCN=C(N)N)NC(=O)CNC)C(C)C)[C@@H](C)CC)C(=O)O,–,10,0
CC[C@H](C)[C@H](NC(=O)[C@@H]1CCCN1C(=O)[C@H](Cc1c[nH]cn1)NC(=O)[C@@H](NC(=O)[C@H](Cc1ccc(O)cc1)NC(=O)[C@H](C)N(C)C(=O)[C@H](CCCN=C(N)N)NC(=O)CNC)[C@@H](C)CC)C(=O)O (H-[Sar]R[NMeA]YIHPI-OH),8.9,25,0
CC[C@H](C)[C@H](NC(=O)[C@H](C)N(C)C(=O)[C@H](Cc1c[nH]cn1)NC(=O)[C@@H](NC(=O)[C@H](Cc1ccc(O)cc1)NC(=O)[C@@H](NC(=O)[C@H](CCCN=C(N)N)NC(=O)CNC)C(C)C)[C@@H](C)CC)C(=O)O (H-[Sar]RVYIH[NMeA]I-OH),8.4,20,0
CC[C@H](C)[C@H](NC(=O)[C@@H]1CCCN1C(=O)[C@H](Cc1c[nH]cn1)NC(=O)[C@@H]1N(C(=O)[C@H](Cc2ccc(O)cc2)NC(=O)[C@@H](NC(=O)[C@H](CCCN=C(N)N)NC(=O)CNC)C(C)C)CSC1(C)C)C(=O)O,–,25,0
CC[C@H](C)[C@@H](C(=O)N[C@@H](Cc1c[nH]cn1)C(=O)N1CCC[C@H]1C(=O)N[C@@H](Cc1ccccc1)C(=O)O)N(C)C(=O)[C@H](Cc1ccc(O)cc1)NC(=O)[C@@H](NC(=O)[C@H](CCCN=C(N)N)NC(=O)CNC)C(C)C,–,–,20
CC[C@H](C)[C@H](NC(=O)[C@@H]1CCCN1C(=O)[C@H](Cc1c[nH]cn1)NC(=O)[C@H]([C@@H](C)CC)N(C)C(=O)[C@H](Cc1ccc(O)cc1)NC(=O)[C@@H](NC(=O)[C@H](CCCN=C(N)N)NC(=O)CNC)C(C)C)C(=O)O,7.64,–,0
CC[C@H](C)[C@H](NC(=O)[C@@H]1CCCN1C(=O)[C@H](Cc1c[nH]cn1)NC(=O)[C@@H](NC(=O)[C@H](Cc1ccc(O)cc1)NC(=O)[C@@H](NC(=O)[C@H](CCCN=C(N)N)NC(=O)CNC)C(C)C)C(C)(C)SC)C(=O)O (H-[Sar]RVY[Pen](Me)HPI-OH),9,–,–
CC[C@H](C)[C@H](NC(=O)[C@H](Cc1ccc(O)cc1)NC(=O)[C@H](C)NC(=O)[C@H](CCCN=C(N)N)NC(=O)CNC)C(=O)N[C@@H](Cc1c[nH]cn1)C(=O)N1CCC[C@H]1C(=O)N[C@@H](Cc1ccccc1)C(=O)O (H-[Sar]RAYIHPF-OH),–,–,38
CC[C@H](C)[C@H](NC(=O)[C@@H]1CCCN1C(=O)[C@H](Cc1c[nH]cn1)NC(=O)[C@H](Cc1ccc(O)cc1)NC(=O)[C@H](Cc1ccc(O)cc1)NC(=O)[C@@H](NC(=O)[C@H](CCCN=C(N)N)NC(=O)CNC)C(C)C)C(=O)O,9.6,–,–
CC[C@H](C)[C@H](NC(=O)[C@@H]1CCCN1C(=O)[C@H](Cc1c[nH]cn1)NC(=O)[C@@H](NC(=O)[C@H](Cc1ccc(O)cc1)NC(=O)[C@@H]1CCCN1C(=O)[C@H](CCCN=C(N)N)NC(=O)CNC)[C@@H](C)CC)C(=O)O (H-[Sar]RPYIHPI-OH),7.17,–,1.5
